Experimental data collected from several papers.
Target: Mitogen-activated protein kinase 12 (MAPK12, Homo sapiens, UniProt P53778)
One construct used (P53778 1-367): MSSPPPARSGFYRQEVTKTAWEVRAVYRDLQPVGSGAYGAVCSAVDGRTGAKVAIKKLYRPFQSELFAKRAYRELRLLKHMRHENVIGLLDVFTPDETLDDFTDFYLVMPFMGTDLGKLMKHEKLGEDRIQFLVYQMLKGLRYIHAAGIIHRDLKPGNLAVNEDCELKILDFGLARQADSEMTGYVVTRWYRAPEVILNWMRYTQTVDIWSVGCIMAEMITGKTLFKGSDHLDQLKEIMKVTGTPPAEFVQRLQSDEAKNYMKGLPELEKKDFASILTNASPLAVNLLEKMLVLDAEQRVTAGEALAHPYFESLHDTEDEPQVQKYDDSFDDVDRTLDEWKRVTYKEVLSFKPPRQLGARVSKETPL

| SMILES | observed | method | concentration | remaining binding |
| --- | --- | --- | --- | --- |
| COc1cnc(Nc2cccc(S(N)(=O)=O)c2)nc1N1CCN(c2ccccc2)CC1 | binding | competition with immobilised ligand | 1 µM | 91% |
| Cc1cc(NC(=O)c2cccc(S(F)(F)(F)(F)F)c2)cc(-n2ccn3nc(-c4cccnc4)cc23)c1 | cell-free assay | competition with immobilised ligand | 1 µM | 41.7% |
| CCN1CCN(Cc2ccc(C(=O)Nc3ccc(C)c(Oc4ccc5c(c4)CC(=O)N5)c3)cc2C(F)(F)F)CC1 | binding | competition with immobilised ligand | 1 µM | 100% |
| COc1ccc2cc(OCC3(C(=O)O)CN(C(=O)c4ccc(F)cc4)C3)ccc2c1 | cell-free assay | competition with immobilised ligand | 1 µM | 100% |
| CN(CCCC(F)(F)F)c1nccc(-c2cnn3ncccc23)n1 | binding | – | 1 µM | 100% |
| Nc1ncc2c(n1)-c1c([nH]c3ccc(C#CC4CC4)cc13)CCCC2 | binding | competition with immobilised ligand | 1 µM | 98% |
| O=C(c1ccc(Nc2ncc(Cl)c(-c3ccc(Cl)s3)n2)cc1)N1CCC(N2CCCC2)CC1 | binding | competition with immobilised ligand | 1 µM | 100% |
| Cc1nc(N2CC[C@@H](O)C2)ncc1-c1cc(C(F)(F)F)cc2[nH]ncc12 | binding | competition with immobilised ligand | 1 µM | 100% |
| O=C(NCCCN1CCOCC1)c1ccc(Nc2nccc(-c3cc4ccccc4s3)n2)cc1 | binding | competition with immobilised ligand | 1 µM | 100% |
| Cc1cnn2ncc(-c3ccnc(N(C)C)n3)c2c1 | binding | – | 1 µM | 85% |
| Cc1cc(Nc2nccc(C)n2)cc(-c2cnc([C@@]3(O)CC[C@H](C(=O)O)C(C)(C)C3)s2)c1 | binding | competition with immobilised ligand | 1 µM | 31.2% |
| COc1ncc2cc3ccccc3nc2c1C#N | cell-free assay | competition with immobilised ligand | 5 µM | 96% |
| CN(C)c1nccc(-c2cnn3ncccc23)n1 | binding | – | 1 µM | 60% |
| Cn1cc(Cl)c2c(Oc3c(F)cc(Nc4cc(Cl)nc(N)n4)cc3F)ccnc21 | cell-free assay | competition with immobilised ligand | 0.1 µM | 100% |
| O=C(NCC1CCOCC1)c1n[nH]cc1NC(=O)c1c(F)cccc1F | binding | competition with immobilised ligand | 1 µM | 100% |
| N[C@H]1CCN(c2nccc(-c3cnn4ncccc34)n2)C1 | binding | – | 1 µM | 86% |
| O=C(NCCCN1CCOCC1)c1ccc(Nc2ncc(Cl)c(-c3ccc(Cl)s3)n2)cc1 | binding | competition with immobilised ligand | 1 µM | 100% |
| CN(C)c1nccc(-c2cnc3ncccn23)n1 | binding | – | 1 µM | 90% |
| O=C(Nc1cccnn1)N1CC(C/C=C/c2cncc(Oc3ccc(C(F)(F)F)cn3)n2)C1 | cell-free assay | competition with immobilised ligand | 1 µM | 100% |
| C[C@@H]1CCN(c2nccc(-c3cnn4ncccc34)n2)C1 | binding | – | 1 µM | 47% |
| C=CC(=O)N1CCC(C(=O)NCC(=O)N2CCN(c3nc(-c4cnc(N)nc4C(F)F)nc(N4CCOCC4)n3)CC2)CC1 | binding | competition with immobilised ligand | 1 µM | 96% |
